Experimental data from ChEMBL document CHEMBL3425426, “Discovery of DS-1558: A Potent and Orally Bioavailable GPR40 Agonist” (ACS Med Chem Lett, 2015).
Calls of active or inactive are those of the source. No cut-off for these calls is given here.

How the values were obtained:
[1] = tested on: Liver microsome; assay: Drug metabolism in human liver microsomes assessed as 2-methylbenzaldehyde formation at 500 uM incubated for 1 hr in presence of GSH and NADPH and by LC-MS/MS based GSH trapping assay; assay type: ADME
[2] = biological target: Free fatty acid receptor 1 (Homo sapiens, UniProt O14842); assay: Agonist activity at human GPR40 expressed in CHO cells assessed as calcium flux by FLIPR assay; assay type: functional, cell-based
Free fatty acid receptor 1, sequence (O14842 whole entry): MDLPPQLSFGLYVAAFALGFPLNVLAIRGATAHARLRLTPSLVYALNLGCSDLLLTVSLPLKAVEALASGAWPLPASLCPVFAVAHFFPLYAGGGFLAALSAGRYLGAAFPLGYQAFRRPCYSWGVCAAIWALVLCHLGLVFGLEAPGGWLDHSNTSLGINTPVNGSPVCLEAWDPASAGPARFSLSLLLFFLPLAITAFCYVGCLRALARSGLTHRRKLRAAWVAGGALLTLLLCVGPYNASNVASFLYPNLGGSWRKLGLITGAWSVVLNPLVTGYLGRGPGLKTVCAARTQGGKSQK

[3] = biological target: T1, Peroxisome proliferator-activated receptor gamma (Homo sapiens, UniProt P37231); assay: Agonist activity at PPARgamma (unknown origin)
T1 sequence (P37231 whole entry): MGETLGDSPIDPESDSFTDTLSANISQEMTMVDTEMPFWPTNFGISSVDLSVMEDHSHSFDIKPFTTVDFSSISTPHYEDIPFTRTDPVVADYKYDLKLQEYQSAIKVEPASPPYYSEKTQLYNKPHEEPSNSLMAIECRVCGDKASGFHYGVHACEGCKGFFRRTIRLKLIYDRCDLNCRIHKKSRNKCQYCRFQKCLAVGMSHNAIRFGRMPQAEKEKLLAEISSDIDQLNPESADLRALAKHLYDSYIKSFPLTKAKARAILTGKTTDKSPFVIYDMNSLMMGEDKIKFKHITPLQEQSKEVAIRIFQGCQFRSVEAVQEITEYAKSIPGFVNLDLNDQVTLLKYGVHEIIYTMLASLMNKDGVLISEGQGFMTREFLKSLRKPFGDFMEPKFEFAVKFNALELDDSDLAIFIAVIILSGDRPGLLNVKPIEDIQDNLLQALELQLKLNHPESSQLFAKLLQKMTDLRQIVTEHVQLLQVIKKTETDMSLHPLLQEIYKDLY

[4] = biological target: T2, Peroxisome proliferator-activated receptor gamma (Homo sapiens) (UniProt P37231); assay: Agonist activity at PPARgamma (unknown origin) relative to rosiglitazone
T2 sequence (whole entry): T1 sequence (P37231 whole entry)

[5] = tested on: Rattus norvegicus; assay: Reduction in glucose excursion in ZDF rat at 10 mg/kg, po dosed 30 mins before glucose challenge by OGTT method; assay type: functional, organism-based; design: dose 10 mg/kg
How it was run: (§1)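 Male Zucker diabetic fatty rats, 9 weeks old, n = 6 per group. Oral dose given 30 min before an oral glucose challenge of 2 g/kg. Plasma glucose and plasma insulin were followed over time after the challenge. Values are reported as mean ± standard error.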

[6] = tested on: Rattus norvegicus; assay: Increase in plasma insulin level in ZDF rat at 10 mg/kg, po dosed 30 mins before glucose challenge by OGTT method; assay type: functional, organism-based; design: dose 10 mg/kg; how it was run: as §1

Row | SMILES | EC50 [2] [nM] | other results
1 | CCOC(CC(=O)O)c1ccc(OCc2ccccc2C)cc1 (racemic) |  | Drug metabolism [1]: metabolite_detected
2 | CCO[C@@H](CC(=O)O)c1ccc(O[C@H]2CCc3c2cccc3C(F)(F)F)cc1 | 19 | 
3 | CCO[C@@H](CC(=O)O)c1ccc(OCc2ccc(C(F)(F)F)cc2)cc1 | 5.3 | EC50 [3]: 10400 nM; Emax [4]: 11.3%
4 | N[C@@H](CC(=O)N1CCn2c(nnc2C(F)(F)F)C1)Cc1cc(F)c(F)cc1F |  | Activity [5]: Active; Activity [6]: Active
5 | CCO[C@@H](CC(=O)O)c1ccc(OCc2ccc(Cl)c(Cl)c2)cc1 | 3.9 | 

Continued, in another order:

Row | EC50 [2] [nM] | SMILES | other results
6 | 63 | CCOc1cccc2c1CC[C@H]2Oc1ccc([C@H](CC(=O)O)OCC)cc1 | 
7 | 5 | CCO[C@@H](CC(=O)O)c1ccc(O[C@@H]2CCc3c(Cl)cccc32)cc1 | 
8 | 31 | CCO[C@@H](CC(=O)O)c1ccc(O[C@@H]2CCc3ccccc32)cc1 | 
9 | 29 | CCO[C@@H](CC(=O)O)c1ccc(O[C@@H]2CCc3c(C)cccc32)cc1 | 
